For series [1], the system named is MDA-MB-231. Nature of the series: MTT survival assay. As to conditions: Homo sapiens, read-out: IC50, survival. It is filed as cell-based. The gist of the method:
(§1)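 Breast cancer lines were cultured in DMEM + 10% FBS at 37 °C, 5% CO2. Cells were seeded at 3–4×10^3 per well in 96-well plates and treated with graded test-compound concentrations for 48 or 72 h. Viable cells were then measured by MTT. Experiments were run at least three times.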

The target of a further series is JAK2 (Homo sapiens, UniProt O60674). The series is described as follows: Western blot of JAK2 Tyr1007/1008 phosphorylation in MDA-MB-231 cells. It counts as cell-based. The gist of the method: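 MDA-MB-231 cells were treated with test compound, and lysates were analysed by SDS-PAGE/PVDF Western blot. Blots were probed for total and Tyr1007/1008-phosphorylated JAK2, detected with HRP secondaries and ECL on film.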

The test system of series [2] is STAT3-dependent luciferase reporter. The series is described as follows: STAT3-dependent luciferase reporter assay. It counts as cell-based, human. As to conditions: for STAT3-dependent luciferase expression: MDA-MB-231 cells, Figure 1B. The gist of the method:
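MDA-MB-231 cells stably carrying a STAT3-dependent luciferase reporter were treated with DMSO or test compound. Dose-response used graded concentrations; the time course used 2 μM for varying times. Luciferase activity was then measured with a commercial kit. Experiments were run at least three times.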

Series [3] has as its target T1, STAT3 (Homo sapiens, UniProt P40763). It counts as cell-based. The essentials:
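In MDA-MB-231 cells, constitutive pSTAT3 was assessed after graded doses for 24 h or 2 μM over time, with actin as loading control. For IL-6 induction, serum-starved cells were pretreated, then given IL-6. Localisation after 24 h used methanol/acetone-fixed, Triton-permeabilised cells stained for (p)STAT3 with Alexa555 secondary and DAPI (confocal), or fractionation with histone/actin markers. Dimers were resolved by non-denaturing PAGE and Western blot.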

The subject of another series is breast cancer cells. The series is described as follows: MTT survival assay, summary over breast cancer cells. It counts as cell-based. As to conditions: Homo sapiens, 72 h, read-out: IC50 for breast cancer cells. The gist of the method: as §1
A general note: Tetrazolium assays rely on reduction of a dye to a coloured formazan, in cell work by metabolically active cells.

For series [4], the system named is MDA-MB-231. The series is described as follows: Annexin V-FITC/PI apoptosis assay. It is filed as cell-based, human. The gist of the method: (§2)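 Cells grown in DMEM with 10% FBS at 37 °C, 5% CO2. Seeded at 3×10^5 cells/well in 6-well plates and exposed to test compound for 24 h. Stained with annexin V-FITC and propidium iodide and analysed by flow cytometry. Annexin V+/PI− plus double-positive cells were counted as apoptotic. Experiments were run at least three times.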

In the next series the test system is MDA-MB-468. The series is described as follows: MTT survival assay. It counts as cell-based. As to conditions: Homo sapiens, read-out: IC50, survival. The essentials:
as §1

Series [5] relates to MCF7. Nature of the series: MTT survival assay. To be noted: Homo sapiens, read-out: IC50, survival. It counts as cell-based. The essentials: as §1
Series [6] deals with MCF7. The series is described as follows: Annexin V-FITC/PI apoptosis assay. It counts as cell-based, human. The gist of the method:
as §2

The subject of a further series is recombinant STAT3. The series is described as follows: Pull-down assay with immobilized BMA097, purified recombinant STAT3 proteins. It counts as binding. As to conditions: silver staining. The gist of the method: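 Purified recombinant STAT3 deletion proteins were mixed with test compound immobilised on CNBr-activated Sepharose 4B, after milk blocking in Tris-HCl pH 8.0/KCl/NP-40 binding buffer. Pulled-down material was separated by SDS-PAGE and detected by silver staining or STAT3 Western blot.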

The next series has as its system MDA-MB-231 xenografts. The series is described as follows: In-vivo efficacy, xenograft tumors. Also noted: species or system mice. The gist of the method:
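Donor xenograft: 1×10^7 MDA-MB-231 cells injected s.c. into a 5-week-old female Balb/c nude mouse and grown 2 weeks. ~1.5-mm pieces were implanted s.c. in 4–6-week-old female nude mice. At ~100 mm3, five mice per group received vehicle, test compound or vincristine 0.6 mg/kg IP every 3 days for 18 days. Tumour volume was measured blinded every 3 days. IHC covered total/Tyr705-phosphorylated STAT3 and cleaved caspase 3.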

Series [7] relates to STAT3 target genes, cyclin D1 and Bcl-xL. The series is described as follows: Real-time RT-PCR and Western blot of STAT3 target genes in MDA-MB-231 cells. It is filed as cell-based, human. As to conditions: mRNA by real-time RT-PCR and protein by Western blot. The gist of the method: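 MDA-MB-231 cells were treated with graded test-compound concentrations. Cyclin D1, Bcl-xL and STAT3 mRNAs were measured by SYBR Green real-time RT-PCR and quantified by 2ΔΔCt against GAPDH (n=3). For protein, cells were treated for 24 h, then analysed by SDS-PAGE/PVDF Western blot with HRP secondaries and ECL on film, using actin as loading control.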
Background: Quantitative PCR measures a nucleic acid by following its amplification.

Series [8] is described as follows: Body weight in xenograft study. It is filed as in vivo, mice. The essentials:
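MDA-MB-231 tumour pieces (~1.5 mm) from a donor xenograft were implanted s.c. in the left flank of 4–6-week-old female Balb/c nude mice. At ~100 mm3, mice were randomised (5/group) to vehicle, 10 or 40 mg/kg test compound, or 0.6 mg/kg vincristine. Dosing was IP every 3 days for 18 days, with body weight recorded every 3 days.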

The target in series [9] is T1, STAT3. Nature of the series: Pull-down assay with immobilized BMA097, MDA-MB-231 cell lysate. It counts as binding. The essentials: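 Test compound was coupled to CNBr-activated Sepharose 4B and blocked with 10% milk in binding buffer (20 mM Tris-HCl pH 8.0, 150 mM KCl, 1 mM EDTA, 15% glycerol, 0.5% NP-40, 0.2 mM PMSF, protease inhibitors). Beads were mixed with MDA-MB-231 lysate. For competition, lysate was first incubated 30 min at 37 °C with DMSO, 400 μM free compound or an irrelevant compound. For elution, bound material was incubated 1 h with the same agents. Read-out was SDS-PAGE and STAT3 Western blot.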

The subject of series [10] is MDA-MB-231 and MCF-7 cells. The series is described as follows: JC-1 mitochondrial membrane potential assay. It counts as cell-based, human. As to conditions: JC-1, 24 hours, both cell lines. The essentials:
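MDA-MB-231 and MCF-7 cells were exposed to graded test-compound concentrations for 24 h. They were then stained with JC-1 (5 μg/mL) for 30 min at 37 °C, washed in PBS and analysed by flow cytometry. Δψm was taken as the ratio of red (aggregate) to green (monomer) fluorescence. Experiments were run at least three times.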

A short description of another series: MTT survival assay. It counts as cell-based. To be noted: human, MCF10A cells, IC50, cytotoxicity.

From publication PMC5934316 (Oncogene, 2018) come the findings set out here.

Like-named read-outs stand apart in the source and are kept apart here.

T1 sequence (P40763 whole entry): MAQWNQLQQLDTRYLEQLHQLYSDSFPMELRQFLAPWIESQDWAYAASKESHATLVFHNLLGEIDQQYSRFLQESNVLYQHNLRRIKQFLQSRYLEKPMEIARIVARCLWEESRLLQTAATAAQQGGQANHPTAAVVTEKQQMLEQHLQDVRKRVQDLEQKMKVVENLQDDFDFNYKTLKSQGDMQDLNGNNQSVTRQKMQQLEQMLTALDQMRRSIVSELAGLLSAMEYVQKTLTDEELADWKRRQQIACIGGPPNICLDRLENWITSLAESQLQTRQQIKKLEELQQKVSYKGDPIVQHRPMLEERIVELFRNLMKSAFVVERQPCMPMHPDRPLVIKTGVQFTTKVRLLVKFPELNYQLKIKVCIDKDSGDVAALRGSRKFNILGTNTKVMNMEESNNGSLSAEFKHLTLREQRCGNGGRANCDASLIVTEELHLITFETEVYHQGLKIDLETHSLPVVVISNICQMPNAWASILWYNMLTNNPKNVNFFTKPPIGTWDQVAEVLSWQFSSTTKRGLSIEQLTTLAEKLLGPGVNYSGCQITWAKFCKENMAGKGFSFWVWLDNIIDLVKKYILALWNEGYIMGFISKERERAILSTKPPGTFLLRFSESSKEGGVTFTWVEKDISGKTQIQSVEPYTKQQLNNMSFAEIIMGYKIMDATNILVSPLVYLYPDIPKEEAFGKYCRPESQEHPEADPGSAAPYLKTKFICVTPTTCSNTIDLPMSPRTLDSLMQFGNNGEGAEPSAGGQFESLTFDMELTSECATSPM
Chain of JAK2 (O60674 whole entry): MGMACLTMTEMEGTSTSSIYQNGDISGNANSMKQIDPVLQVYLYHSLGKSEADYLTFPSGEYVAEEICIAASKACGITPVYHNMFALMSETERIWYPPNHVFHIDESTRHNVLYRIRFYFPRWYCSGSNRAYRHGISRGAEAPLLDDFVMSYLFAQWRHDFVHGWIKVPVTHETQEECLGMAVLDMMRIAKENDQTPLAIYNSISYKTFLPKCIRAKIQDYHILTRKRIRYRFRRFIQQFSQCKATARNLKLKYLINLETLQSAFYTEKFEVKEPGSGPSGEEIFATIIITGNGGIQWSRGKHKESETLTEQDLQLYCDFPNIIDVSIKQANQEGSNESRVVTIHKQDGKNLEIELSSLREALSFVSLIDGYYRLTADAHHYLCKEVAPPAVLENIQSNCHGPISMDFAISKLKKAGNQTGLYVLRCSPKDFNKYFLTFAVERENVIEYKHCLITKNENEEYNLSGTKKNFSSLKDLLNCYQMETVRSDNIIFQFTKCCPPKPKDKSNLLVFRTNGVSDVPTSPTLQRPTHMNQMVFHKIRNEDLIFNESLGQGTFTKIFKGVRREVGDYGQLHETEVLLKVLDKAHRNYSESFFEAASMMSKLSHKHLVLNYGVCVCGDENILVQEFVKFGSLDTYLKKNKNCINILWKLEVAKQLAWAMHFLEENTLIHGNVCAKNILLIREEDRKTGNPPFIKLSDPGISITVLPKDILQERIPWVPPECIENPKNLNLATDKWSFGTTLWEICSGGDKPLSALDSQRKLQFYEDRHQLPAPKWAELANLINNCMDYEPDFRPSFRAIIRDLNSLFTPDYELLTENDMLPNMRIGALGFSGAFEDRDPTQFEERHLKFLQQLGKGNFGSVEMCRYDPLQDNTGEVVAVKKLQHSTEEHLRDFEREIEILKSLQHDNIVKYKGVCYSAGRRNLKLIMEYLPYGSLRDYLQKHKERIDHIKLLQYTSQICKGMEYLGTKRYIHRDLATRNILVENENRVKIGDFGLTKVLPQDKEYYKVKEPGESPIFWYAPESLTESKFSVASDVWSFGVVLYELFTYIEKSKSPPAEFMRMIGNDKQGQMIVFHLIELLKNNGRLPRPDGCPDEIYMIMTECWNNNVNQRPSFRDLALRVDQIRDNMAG

The term IC50 denotes the point on the concentration scale where inhibition reaches its midpoint. `N#CCCCn1cc(C2=C(c3cn(CCCC#N)c4ccccc34)C(=O)NC2=O)c2ccccc21` [BMA097, 2,3-bis[1-(3-cyanopropyl)-1H-indol-3-yl]maleimide]: the IC50 in the series with MDA-MB-231 [1] (MDA-MB-231, 48 h) is 3.6 µM; with MDA-MB-231 [1] (MDA-MB-231, 72 h), 0.9 µM; in series [2] (Homo sapiens, MDA-MB-231, read-out: IC50, inhibition of STAT3-dependent luciferase expression), roughly 1.8 µM; in the series on breast cancer cells, 0.9 to 3.9 µM; in the series with MDA-MB-468 (MDA-MB-468, 48 h), 4 µM; in the series on MDA-MB-468 (MDA-MB-468, 72 h), 1.8 µM. In addition, the IC50 was found to be 6.4 µM in the series on MCF7 [5] (MCF7, 48 h) and 3.9 µM in the series with MCF7 [5] (MCF7, 72 h). In addition, the “level of total JAK2” value at JAK2 is on record as “no effect”. The JAK2 phosphorylation/activation entry on JAK2 (Tyr1007/1008) is recorded as “does not inhibit”. Besides, the STAT3-dependent luciferase expression result in series [2] is “significantly inhibited”. The “t1/2, inhibition of STAT3-dependent luciferase expression” value in [2] (re-synthesized BMA097, time course at 2 μM) is ~ 16 hrs. Moreover, at STAT3 [3], the “level of total STAT3” value is “little effect”. Further, at STAT3 [3], the “phosphorylation of Ser727 of STAT3” value is listed as “did not affect”. Besides, the “phosphorylation of Tyr705 of STAT3” value at STAT3 [3] (constitutive, dose- and time-dependent) was “inhibits”. Moreover, the “nucleus-localized STAT3” value at STAT3 [3] (immunofluorescence and fractionation, 24 hrs) was “disappeared”. Also, the STAT3 dimerization result at STAT3 [3] (non-denaturing PAGE, dose- and time-dependent) was “inhibited”. Moreover, at STAT3 [3] (serum-starved MDA-MB-231 cells), the “IL-6-induced phosphorylation and activation of STAT3” value is “reduced”. The “total annexin V-positive cells” value in the series on MDA-MB-231 [4] (2 μM BMA097, 24 hrs) is listed as 51.9%; with MDA-MB-231 [4] (4 μM BMA097, 24 hrs) it was 63.8%; with MCF7 [6] (2 μM BMA097, 24 hrs), 34.2%; in the series on MCF7 [6] (4 μM BMA097, 24 hrs), 48.1%. The “pull-down of recombinant STAT3 lacking the TAD domain (ΔTAD-C)” value in the series on recombinant STAT3 is on record as “successfully pulled down”. Further, in the series with recombinant STAT3, the “pull-down of recombinant STAT3 with further deletion of the SH2 domain (ΔSH2-C)” value is on record as “abolished the binding”. The “growth and final weight of MDA-MB-231 xenograft tumors” value in the series with MDA-MB-231 xenografts (10 mg/kg IP every 3 days for 18 days) and in the series on MDA-MB-231 xenografts (40 mg/kg IP every 3 days for 18 days) was “significantly reduced” throughout. Moreover, in the series with MDA-MB-231 xenografts (IHC staining), the “caspase 3 cleavage in xenograft tumors” value is recorded as “induced”. In addition, in the series with MDA-MB-231 xenografts (IHC staining, vs vehicle control), the “phosphorylated STAT3 in xenograft tumors” value is recorded as “reduced level”. In series [7], the “expression of STAT3 target genes, cyclin D1 and Bcl-xL” value is reported as “inhibited”. Further, the “weight loss and apparent phenotypic changes in the mouse model” value in series [8] (40 mg/kg) is “lack of weight loss”. Moreover, the “body weight reduction between the control and treatment groups” value in series [8] (10 and 40 mg/kg IP) was “no significant differences”. Further, the “STAT3 pull-down by BMA097-conjugated Sepharose” value at STAT3 [9] (lysate of MDA-MB-231 cells) is “successfully pulled down STAT3”. Also, the “competition of STAT3 pulldown by excess free BMA097” value at STAT3 [9] (lysate pre-treated with 400 μM BMA097) is “completely inhibited”. The “mitochondrial membrane potential (Δψm)” value in series [10] is reported as “induced Δψm loss”. In addition, in the series “MTT survival assay” (48 hrs), the half-maximal inhibitory concentration (IC50) at 48 h was 10.6 µM. In addition, in the series “MTT survival assay” (72 hrs), 6.5 µM corresponded to half-maximal inhibition (IC50 at 72 h).

For the compound `CCn1cc(C2=C(c3cn(CCCCC#N)c4ccccc34)C(=O)N(CO)C2=O)c2ccccc21` [BMA088, N-hydroxymethyl-2-(1-ethyl-1H-indol-3-yl)-3-[1-(4-cyanobutyl)-1H-indol-3-yl] maleimide], in series [2], the STAT3-dependent luciferase expression result is “no inhibition”.

As to `CCn1cc(C2=C(c3cn(CCCC#N)c4ccccc34)C(=O)NC2=O)c2ccccc21` [BMA019, 2-(1-ethyl-1H-indol-3-yl)-3-[1-(3-cyanopropyl)-1H-indol-3-yl]maleimide], in series [2], the STAT3-dependent luciferase expression entry is reported as “significantly inhibited”.

For `CCn1cc(C2=C(c3cn(CCC#N)c4ccccc34)C(=O)NC2=O)c2ccccc21` [BMA016, 2-(1-ethyl-1H-indol-3-yl)-3-[1-(2-cyanoethyl)-1H-indol-3-yl]maleimide], the STAT3-dependent luciferase expression result in series [2] is recorded as “significantly inhibited”.

As for “N-hydroxy-2-(1-ethyl-1H-indol-3-yl)-3-(1-hydroxy-1H-indol-3-yl)maleimide [BMA127]”, in series [2], the STAT3-dependent luciferase expression entry was “least inhibition”.

Turning to `N#CCCCCn1cc(C2=C(c3cn(CCCCC#N)c4ccccc34)C(=O)NC2=O)c2ccccc21` [BMA100, 2,3-bis[1-(4-cyanobutyl)-1H-indol-3-yl] maleimide], the STAT3-dependent luciferase expression entry in [2] is “significantly inhibited”.
